Results on one compound are retold here after ChEMBL document CHEMBL4680238, “Novel octapeptide-DTX prodrugs targeting MMP-7 as effective agents for the treatment of colorectal cancer with lower systemic toxicity” (Eur J Med Chem, 2020).

The structures appear in SMILES notation. Residues, ends and D or L forms follow the SMILES beside them. *: point of attachment. X2 = CC(=O)O[C@@]12CO[C@@H]1C[C@H](O)[C@@]1(C)C(=O)[C@H](O)C3=C(C)[C@@H](OC(=O)[C@H](OC(=O)OCc4ccc(N*)cc4)[C@@H](NC(=O)OC(C)(C)C(F)(F)F)c4ccccc4)C[C@@](O)([C@@H](OC(=O)c4cccc(F)c4)[C@H]21)C3(C)C

One data set concerns SW-620. In words: Cytotoxicity against human SW-620 cells assessed as reduction in cell viability after 72 hrs by MTT assay. The format is functional, cell-based. The settings on record: SW-620, 72 h. The gist of the method:
(§1)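 Cells seeded at 5000/well and precultured 1 day. HCT116 grown in McCoy's 5A + 10% FBS; SW620 and HEK293 in DMEM + 10% FBS; CCD18Co in DMEM + 15% FBS. Compounds from 0.1 M DMSO stocks were tested at 10^-10 to 10^-4 mol/L in sixplicate: HCT116 and HEK293 for 48 h, SW620 and CCD18Co for 72 h, at 37 °C, 5% CO2. MTT (5 mg/mL) added for 4 h, then A570 read; IC50 estimated.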
On the technique in general: Tetrazolium dyes change colour on reduction, which living cells bring about.

A short description of data set [1]: Half life in Sprague-Dawley rat plasma t 50 ug/ml up to 72 hrs by RP-HPLC analysis. The settings on record: dose 50 µg/ml. Type of data set: ADME, cell-free.
For data set [2], the system named is HCT-116. In words: Cytotoxicity against human HCT-116 cells assessed as reduction in cell viability after 48 hrs by MTT assay. As to conditions: HCT-116, 48 h. Type of data set: functional, cell-based. The gist of the method: as §1
Data set [3] in a line: Toxicity in BALB/c nude mouse xenografted with human HCT-116 cells assessed as disordered myocardial fiber in heart at 11.17 mg/kg, ip administered once for every 7 days for 14 days by H and E staining based assay. Type of data set: organism-based. As to conditions: in vivo, 336 h, time 14 day. The gist of the method:
(§2)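 At the end of the 14-day ip xenograft study (HCT116, BALB/c nude), heart and liver were collected from vehicle and molar-equivalent dose groups. Tissues fixed in 10% formalin in PBS and stained with H&E. Liver examined at 400×, heart at 100×.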
On the technique in general: In xenograft studies the graft and the host belong to different species.

The nature of data set [4]: Toxicity in BALB/c nude mouse xenografted with human HCT-116 cells assessed as concentrated nucleus in liver at 11.17 mg/kg, ip administered once for every 7 days for 14 days by H and E staining based assay. The format is organism-based. The settings on record: in vivo, 336 h, time 14 day. The gist of the method:
as §2

In data set [5] the test system is HCT-116. In words: Antitumour activity against human HCT-116 cells xenografted in BALB/c nude mouse assessed as tumour growth inhibition at 22.2 mg/kg, ip administered once for every 7 days for 14 days relative to control. The format is functional. As to conditions: HCT-116, ip, 336 h, time 14 day, read-out: TGI. The gist of the method:
(§3)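 Male BALB/c nude mice received s.c. HCT116 cells (2 × 10^6 in 0.2 mL PBS). Once tumours reached 100-200 mm3, mice were randomized into groups of six. Dosing was ip, 0.1 mL/10 g, once every 7 days, in DMSO 0.5%/castor oil 5%/ethanol 5%/saline 89.5%; vehicle controls got solvent. Caliper volume V = L×W²×0.52 read every 2-3 days. Tumours excised and weighed on day 14.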

The test system of a further data set is CCD-18Co. In words: Cytotoxicity against human CCD-18Co cells assessed as reduction in cell viability after 72 hrs by MTT assay. The format is cell-based. In short, it runs like this:
as §1

For data set [6], the system named is HCT-116. In words: Antitumour activity against human HCT-116 cells xenografted in BALB/c nude mouse assessed as tumour growth inhibition at 11.1 mg/kg, ip administered once for every 7 days for 14 days relative to control. The format is functional. The settings on record: HCT-116, ip, 336 h, time 14 day, read-out: TGI. In short, it runs like this:
as §3

The nature of data set [7]: Toxicity in BALB/c nude mouse xenografted with human HCT-116 cells assessed as necrosis in liver at 11.17 mg/kg, ip administered once for every 7 days for 14 days by H and E staining based assay. Type of data set: organism-based. As to conditions: in vivo, 336 h, time 14 day. In short, it runs like this: as §2
Data set [8] deals with HCT-116. In words: Antitumour activity against human HCT-116 cells xenografted in ip dosed BALB/c nude mouse assessed as tumour growth inhibition administered once for every 7 days for 14 days. The format is functional, organism-based. As to conditions: time 14.0 day. In short, it runs like this:
as §3

The test system of a further data set is HEK293. Put plainly: Cytotoxicity against HEK293 cells assessed as reduction in cell viability after 48 hrs by MTT assay. The format is cell-based. As to conditions: Homo sapiens, HEK293, 48 h. The gist of the method:
as §1

A short description of data set [9]: Toxicity in BALB/c nude mouse xenografted with human HCT-116 cells assessed as reduction in body weight at 5.5 mg/kg, ip administered once for every 7 days for 14 days relative to control. Details: scale not given: the % may be the effect or the level left. As to conditions: in vivo, 336 h, time 14 day. The format is organism-based. In short, it runs like this: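 HCT116 cells (2 × 10^6 in 0.2 mL PBS) inoculated subcutaneously into male BALB/c nude mice; at mean tumor volume 100-200 mm3, randomized, six mice per group. Dosed intraperitoneally once every 7 days in DMSO (0.5%)/castor oil (5%)/ethanol (5%)/saline (89.5%), 0.1 mL per 10 g; vehicle controls received solvent. Body weight monitored every other day or three days; mice weighed on day 14.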

The nature of data set [10]: Toxicity in BALB/c nude mouse xenografted with human HCT-116 cells assessed as reduction in body weight at 11.1 mg/kg, ip administered once for every 7 days for 14 days relative to control. Also on record: scale not given: the % may be the effect or the level left. As to conditions: in vivo, 336 h, time 14 day. Type of data set: organism-based. In short, it runs like this:
(§4)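 HCT116 s.c. xenografts in male BALB/c nude mice, n = 6 per group. Dosing was ip once every 7 days for 2 weeks in DMSO/castor oil/ethanol/saline; vehicle controls got solvent. Body weight recorded every other day or every three days. Weight loss taken at day 14. Mean ± SD.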

The nature of data set [11]: Half life of compound in PBS buffer at pH 7.4 at 50 ug/ml up to 72 hrs by RP-HPLC analysis. The settings on record: dose 50 µg/ml. Type of data set: physicochemical.
Data set [12] has as its system HCT-116. In words: Antitumour activity against human HCT-116 cells xenografted in BALB/c nude mouse assessed as tumour growth inhibition at 5.55 mg/kg, ip administered once for every 7 days for 14 days relative to control. Type of data set: functional. The settings on record: HCT-116, ip, 336 h, time 14 day, read-out: TGI. The gist of the method: as §3
Data set [13] in a line: Toxicity in BALB/c nude mouse xenografted with human HCT-116 cells assessed as reduction in body weight at 22.2 mg/kg, ip administered once for every 7 days for 14 days relative to control. Also on record: scale not given: the % may be the effect or the level left. The format is organism-based. The settings on record: in vivo, 336 h, time 14 day. The gist of the method:
as §4

The nature of data set [14]: Toxicity in BALB/c nude mouse xenografted with human HCT-116 cells assessed as inflammatory cell invasion in heart at 11.17 mg/kg, ip administered once for every 7 days for 14 days by H and E staining based assay. The format is organism-based. The settings on record: in vivo, 336 h, time 14 day. The gist of the method: as §2

The IC50 is the point on the concentration scale where inhibition reaches its midpoint. One may read the half-life as how long it takes for the measured level to halve.

Turning to `CC[C@H](C)[C@H](NC(=O)CNC(=O)[C@H](CCC(N)=O)NC(=O)[C@@H]1CCCN1C(=O)CNC(C)=O)C(=O)N[C@@H](C)C(=O)N[C@@H](CCSC)C(=O)N[C@@H](CCC(N)=O)C(=O)N[C@@H](CC(C)C)C(=O)Nc1ccc(COC(=O)O[C@@H](C(=O)O[C@H]2C[C@@]3(O)[C@@H](OC(=O)c4cccc(F)c4)[C@@H]4[C@]5(OC(C)=O)CO[C@@H]5C[C@H](O)[C@@]4(C)C(=O)[C@H](O)C(=C2C)C3(C)C)[C@@H](NC(=O)OC(C)(C)C(F)(F)F)c2ccccc2)cc1` (Ac-GPQGIAMQL-X2), the IC50 in the data set with SW-620 was 6.59 µM; in the data set on HCT-116 [2], 0.0028 µM; in the data set on CCD-18Co it was greater than 200 µM; with HEK293 it was 86.8 µM. Besides, the half-life at 50 ug/ml is 43.8 h in data set [1] and greater than 72 h in [11]. In addition, the Activity entry in data set [3] is “Non-Toxic”; in data set [4], “Non-Toxic”; in data set [7], “Non-Toxic”; in [9] it was 4.6%; in data set [10] it was 8.5%; in data set [13], 8.7%. Besides, the Activity result in data set [14] is “Non-Toxic”. Besides, the inhibition in vivo at 22.2 mg/kg with HCT-116 [5] was 46.3%. Also, in the data set on HCT-116 [6], the inhibition in vivo at 11.1 mg/kg came out at 35.2%. In the data set on HCT-116 [8], the TGI result was “Dose-dependent effect”. Moreover, in the data set on HCT-116 [12], the inhibition in vivo at 5.55 mg/kg was 30.5%.
